Results taken from ChEMBL document CHEMBL3124918, “Optimization of peptides that target human thymidylate synthase to inhibit ovarian cancer cell growth” (2014).
Active and inactive are the calls of the source. The calls are words filed in the database; no cut-off is given here. Non-standard residues stand in square brackets, D forms with d. Residues, ends and D or L forms follow the SMILES beside them.

Experiments:
[1] = Upregulation of thymidylate synthase total protein level in 13-fold cisplatin-resistant human C13 cells at 5 uM after 48 hrs by Western blotting analysis; type: functional, cell-based
[2] = test system: 2008; experiment: Upregulation of thymidylate synthase total protein level in human 2008 cells at 5 uM after 48 hrs by Western blotting analysis; type: functional, cell-based
[3] = molecular target: Thymidylate synthase (Homo sapiens) (UniProt P04818); experiment: Inhibition of human thymidylate synthase using dUMP as substrate at 75 uM after 1 hr by UV-vis spectrophotometric analysis in presence of mTHF relative to control
In short: (§1)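 Purified hTS, concentration by UV-vis (ε280 = 89 000 M−1 cm−1), preincubated 1 h with peptide in phosphate buffer pH 6.9 at 25 °C. Reaction in 50 mM TES pH 7.4 with 25 mM MgCl2, 6.5 mM HCHO, 1 mM EDTA, 75 mM βME, 0.6 mM dUMP, 0.15 mM mTHF. A340 followed 3 min. I% versus enzyme-alone control, mean ± SEM, n = 3.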

[4] = Cytotoxicity against 10-fold cisplatin-resistant human A2780C/P cells cell survival at 10 uM after 72 hrs by crystal violet staining-based spectrophotometric analysis relative to control; conditions: A2780cisR, read-out: Survival
[5] = test system: A2780; experiment: Cytotoxicity against human A2780 cells assessed as cell survival at 10 uM after 72 hrs by crystal violet staining-based spectrophotometric analysis relative to control; conditions: A2780, 72 h, read-out: Survival
[6] = Cytotoxicity against 13-fold cisplatin-resistant human C13 cells cell survival at 10 uM after 72 hrs by crystal violet staining-based spectrophotometric analysis relative to control; conditions: C13, 72 h, read-out: Survival
[7] = test system: 2008; experiment: Cytotoxicity against human 2008 cells assessed as cell survival at 10 uM after 72 hrs by crystal violet staining-based spectrophotometric analysis relative to control; conditions: Homo sapiens, 2008, 72 h, read-out: Survival
[8] = molecular target: Thymidylate synthase (Homo sapiens) (UniProt P04818); experiment: Inhibition of human thymidylate synthase using dUMP as substrate at 50 uM after 1 hr by UV-vis spectrophotometric analysis in presence of mTHF relative to control; in short: as §1

Thymidylate synthase (Homo sapiens), sequence (P04818 2-313 limits assumed): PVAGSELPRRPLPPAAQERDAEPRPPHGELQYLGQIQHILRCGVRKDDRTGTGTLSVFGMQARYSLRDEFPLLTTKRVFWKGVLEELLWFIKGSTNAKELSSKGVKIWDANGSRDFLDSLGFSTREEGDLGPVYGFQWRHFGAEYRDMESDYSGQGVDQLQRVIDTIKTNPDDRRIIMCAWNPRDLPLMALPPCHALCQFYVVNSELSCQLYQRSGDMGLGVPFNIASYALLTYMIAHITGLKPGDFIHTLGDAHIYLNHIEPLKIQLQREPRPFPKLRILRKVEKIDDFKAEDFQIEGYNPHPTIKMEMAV

In the case of `O=c1[nH]cc(F)c(=O)[nH]1`, the Activity [1] is reported as “Active” and the Activity [2] is reported as “Active”.
In the case of `CC(C)C[C@H](N)C(=O)N[C@@H](CO)C(=O)N[C@@H](CS)C(=O)N[C@@H](CCC(N)=O)C(=O)O` (H-LSCQ-OH), the inhibition [3] is reported as 59%.
`CC(C)C[C@H](NC(=O)[C@@H](CCC(N)=O)NC(=O)[C@H](CS)NC(=O)[C@H](CO)NC(=O)[C@@H](N)CC(C)C)C(=O)N[C@@H](Cc1ccc(O)cc1)C(=O)N[C@@H](CCC(N)=O)C(=O)N[C@@H](CCCNC(=N)N)C(=O)O` (H-LSC[dQ]LYQR-OH) showed a viability at 10 µM [4] of 25%, a viability at 10 µM [5] of under 50% and a viability at 10 µM [6] of 25%. For the same compound, the viability at 10 µM [7] was under 50%.
For H-CQLYQ-OH, the inhibition [3] was 52%.
H-LSCQLYAR-OH showed an inhibition [8] of 60%.
Compound H-LSCQLYQ-OH has an inhibition [3] of 56%.
Compound H-SCQLYQR-OH has an inhibition [8] of 54%.
